The text below walks through data of ChEMBL document CHEMBL1153177, “Exploring SAR features in diverse library of 4-cyanomethyl-pyrazole-3-carboxamides suitable for further elaborations as CB1 antagonists” (Bioorg Med Chem Lett, 2010).

For series [1], the target named is T1, Cannabinoid receptor 1 (Homo sapiens, UniProt P21554). It is filed as functional, cell-based, CHO-K1.
Series [2] in a line: Octanol-water partition coefficient, log D of the compound. In kind it is physicochemical.
In series [3] the target is T1, Cannabinoid receptor 1. The series is described as follows: Inverse agonist activity at human recombinant CB1 receptor expressed in CHO-K1 cells assessed as stimulation of GTPgammaS binding. It is filed as functional, cell-based. The method, boiled down: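 Membranes came from CHO-K1 cells stably transfected with recombinant human CB1. Efficacy above 100% was taken as inverse agonist activity. IC50 values are the mean of at least two determinations.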
On the technique in general: GTPγS is a poorly hydrolysed GTP analogue; its binding reports G protein activation.

T1 sequence (P21554 whole entry): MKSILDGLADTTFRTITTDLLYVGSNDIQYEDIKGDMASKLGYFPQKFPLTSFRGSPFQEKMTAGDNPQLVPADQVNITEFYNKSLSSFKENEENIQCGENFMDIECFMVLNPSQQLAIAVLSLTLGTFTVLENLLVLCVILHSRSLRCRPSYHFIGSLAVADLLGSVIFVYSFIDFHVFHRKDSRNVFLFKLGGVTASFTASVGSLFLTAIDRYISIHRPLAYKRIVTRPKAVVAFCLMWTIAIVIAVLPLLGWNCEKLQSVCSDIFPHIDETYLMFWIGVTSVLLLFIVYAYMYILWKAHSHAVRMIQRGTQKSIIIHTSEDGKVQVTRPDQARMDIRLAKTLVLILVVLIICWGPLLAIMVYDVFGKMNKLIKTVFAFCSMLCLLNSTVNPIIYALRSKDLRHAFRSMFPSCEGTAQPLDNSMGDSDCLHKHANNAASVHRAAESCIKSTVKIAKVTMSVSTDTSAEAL

For `N#CCc1c(C(=O)Nc2cnc3ccccc3c2)nn(-c2ccccc2Cl)c1-c1ccc(Cl)cc1`, 19 nM corresponded to half-maximal inhibition against Cannabinoid receptor 1 [1] (IC50). Further, in series [2], the logD (in general, the decadic logarithm of the distribution of all forms, ionised or not, between an organic phase and buffer at a given pH) came to 4.

For `N#CCc1c(C(=O)NCCN2CCCCC2)nn(-c2ccccc2Cl)c1-c1ccc(Cl)cc1`, half-maximal inhibition on Cannabinoid receptor 1 [1] (IC50) was put at 1110 nM. This molecule had a logD in series [2] of 2.9. Regarding `COC(=O)C(NC(=O)c1nn(-c2ccccc2Cl)c(-c2ccc(Cl)cc2)c1CC#N)C(C)C` (stereo not drawn), at Cannabinoid receptor 1 [1], the IC50 (as a rule, the midpoint of a concentration-inhibition curve) was 7.3 nM. Turning to `N#CCc1c(C(=O)N2Cc3ccc(Br)cc3C2)nn(-c2ccccc2Cl)c1-c1ccc(Cl)cc1`, the IC50 on Cannabinoid receptor 1 [1] was found to be 0.22 nM. Same read-out and setting: next, `Cc1cc(CNC(=O)c2nn(-c3ccccc3Cl)c(-c3ccc(Cl)cc3)c2CC#N)no1`: 15 nM. Take `N#CCc1c(C(=O)NC2CCc3ccccc32)nn(-c2ccccc2Cl)c1-c1ccc(Cl)cc1` (stereo not drawn): the IC50 against Cannabinoid receptor 1 [1] stood at 0.41 nM. As to `N#CCc1c(C(=O)N2CCCCC2c2ccc(F)cc2)nn(-c2ccccc2Cl)c1-c1ccc(Cl)cc1` (stereo not drawn), at Cannabinoid receptor 1 [1], the IC50 was 23 nM.

Turning to `CCC(CC)NC(=O)c1nn(-c2ccccc2Cl)c(-c2ccc(Cl)cc2)c1CC#N`, the IC50 on Cannabinoid receptor 1 [1] came to 5.8 nM. With `N#CCc1c(C(=O)N2CCc3ccc(C(F)(F)F)cc3C2)nn(-c2ccccc2Cl)c1-c1ccc(Cl)cc1`, the half-inhibitory concentration (IC50) on Cannabinoid receptor 1 [1] worked out at 2.1 nM. Consider `N#CCc1c(C(=O)NCc2ccc(Br)cc2)nn(-c2ccccc2Cl)c1-c1ccc(Cl)cc1`, for which the values for the 50% inhibitory concentration (IC50) on Cannabinoid receptor 1 [3] and at Cannabinoid receptor 1 [1] were 1.2 nM and 5.8 nM, respectively. In series [2], the log distribution coefficient (logD) turned out to be 4.4. As for `N#CCc1c(C(=O)NCc2ccccc2F)nn(-c2ccccc2Cl)c1-c1ccc(Cl)cc1`, on Cannabinoid receptor 1 [1], the IC50 was determined as 4.1 nM. In addition, the logD in series [2] is 4.1. `N#CCc1c(C(=O)NC2CCCCCC2)nn(-c2ccccc2Cl)c1-c1ccc(Cl)cc1`: inhibition on Cannabinoid receptor 1 [1] was half-maximal at 0.49 nM (IC50). For the molecule `N#CCc1c(C(=O)N[C@@H]2C[C@H]3CC[C@@H]2C3)nn(-c2ccccc2Cl)c1-c1ccc(Cl)cc1`, the IC50 at Cannabinoid receptor 1 [1] was determined as 2.2 nM. Take `N#CCc1c(C(=O)NCc2ccc(Cl)cc2Cl)nn(-c2ccccc2Cl)c1-c1ccc(Cl)cc1`: half-maximal inhibition on Cannabinoid receptor 1 [1] (IC50) required 1.6 nM. This molecule had a logD in series [2] of 4.6. With `COC(=O)C(Cc1ccccc1)NC(=O)c1nn(-c2ccccc2Cl)c(-c2ccc(Cl)cc2)c1CC#N` (stereo not drawn), the IC50 against Cannabinoid receptor 1 [1] is 1.2 nM. `CC(C)C(NC(=O)c1nn(-c2ccccc2Cl)c(-c2ccc(Cl)cc2)c1CC#N)C(=O)O` (stereo not drawn) had an IC50 against Cannabinoid receptor 1 [1] of 6250 nM.

In turn, `N#CCc1c(C(=O)NCc2ccc(Cl)cc2)nn(-c2ccccc2Cl)c1-c1ccc(Cl)cc1` displayed an IC50 on Cannabinoid receptor 1 [1] of 1.2 nM. Further, the logD in series [2] was determined as 4.4. The corresponding values for `N#CCc1c(C(=O)NCc2c(Cl)cccc2Cl)nn(-c2ccccc2Cl)c1-c1ccc(Cl)cc1` are 7 nM and 4.6.

The molecule `N#CCc1c(C(=O)N2CCC(c3ccc(F)cc3)CC2)nn(-c2ccccc2Cl)c1-c1ccc(Cl)cc1` came in with an IC50 against Cannabinoid receptor 1 [1] of 1 nM. `N#CCc1c(C(=O)N2CCN(c3ncccn3)CC2)nn(-c2ccccc2Cl)c1-c1ccc(Cl)cc1` gave an IC50 against Cannabinoid receptor 1 [1] of 3.8 nM. In the case of `N#CCc1c(C(=O)NCc2ccc(F)c(Br)c2)nn(-c2ccccc2Cl)c1-c1ccc(Cl)cc1`, at Cannabinoid receptor 1 [1], half-maximal inhibition (IC50) was put at 0.7 nM. In series [2], the logD is 4.4.

Take `N#CCc1c(C(=O)N2CCC(c3ccc(F)cc3)C2)nn(-c2ccccc2Cl)c1-c1ccc(Cl)cc1` (stereo not drawn): the 50% inhibitory concentration (IC50) at Cannabinoid receptor 1 [1] was 9.2 nM. Molecule `N#CCc1c(C(=O)NC(Cc2ccccc2)C(=O)O)nn(-c2ccccc2Cl)c1-c1ccc(Cl)cc1` (stereo not drawn) yielded a 50% inhibitory concentration (IC50) against Cannabinoid receptor 1 [1] of 4450 nM. As for `N#CCc1c(C(=O)N2CCC(O)(Cc3ccccc3)CC2)nn(-c2ccccc2Cl)c1-c1ccc(Cl)cc1`, the IC50 at Cannabinoid receptor 1 [1] is 3.4 nM. Still for that read-out and setting: next, `N#CCc1c(C(=O)Nc2ccc(C(F)(F)F)nc2)nn(-c2ccccc2Cl)c1-c1ccc(Cl)cc1`: 14 nM. Consider `N#CCc1ccc(NC(=O)c2nn(-c3ccccc3Cl)c(-c3ccc(Cl)cc3)c2CC#N)cc1`, for which inhibition against Cannabinoid receptor 1 [1] was half-maximal at 55 nM (IC50). In series [2], this molecule came in with a logD of 3.8. On Cannabinoid receptor 1 [1], `N#CCc1c(C(=O)NCCc2ccccc2)nn(-c2ccccc2Cl)c1-c1ccc(Cl)cc1` yielded an IC50 of 16 nM. In turn, `N#CCc1c(C(=O)N2CCCC2c2ccc(F)cc2)nn(-c2ccccc2Cl)c1-c1ccc(Cl)cc1` (stereo not drawn) registered an IC50 against Cannabinoid receptor 1 [1] of 27 nM. Same read-out and setting: next, `N#CCc1c(C(=O)N2Cc3ccc(F)cc3C2)nn(-c2ccccc2Cl)c1-c1ccc(Cl)cc1`: 5.7 nM.

`CN(Cc1ccc(F)cc1)C(=O)c1nn(-c2ccccc2Cl)c(-c2ccc(Cl)cc2)c1CC#N` registered an IC50 at Cannabinoid receptor 1 [1] of 5.6 nM. Besides, the logD in series [2] stood at 4.2.

As to `N#CCc1c(C(=O)NCc2ccc(F)cc2)nn(-c2ccccc2Cl)c1-c1ccc(Cl)cc1`, half-maximal inhibition at Cannabinoid receptor 1 [1] (IC50) was put at 2.1 nM. The molecule also returned a logD in series [2] of 4.1.

On Cannabinoid receptor 1 [1], `N#CCc1c(C(=O)N2CCC(c3ccccc3C(=O)O)CC2)nn(-c2ccccc2Cl)c1-c1ccc(Cl)cc1` displayed an IC50 of 2810 nM. The molecule `N#CCc1c(C(=O)NN2CCCCC2)nn(-c2ccccc2Cl)c1-c1ccc(Cl)cc1` registered an IC50 against Cannabinoid receptor 1 [1] of 7.5 nM. Also, the logD in series [2] is 3.6. In turn, `N#CCc1c(C(=O)N2CCC(O)(c3ccc(F)cc3)CC2)nn(-c2ccccc2Cl)c1-c1ccc(Cl)cc1` registered an IC50 on Cannabinoid receptor 1 [1] of 3 nM.

`N#CCc1c(C(=O)Nc2cccnc2Cl)nn(-c2ccccc2Cl)c1-c1ccc(Cl)cc1`: at Cannabinoid receptor 1 [1], the IC50 was 18 nM. Also, in series [2], the logD was 4.4. In turn, `C[C@H]1CC[C@H](NC(=O)c2nn(-c3ccccc3Cl)c(-c3ccc(Cl)cc3)c2CC#N)CC1` displayed an IC50 on Cannabinoid receptor 1 [1] of 1.6 nM. At Cannabinoid receptor 1 [1], `CS(=O)(=O)C1CCN(C(=O)c2nn(-c3ccccc3Cl)c(-c3ccc(Cl)cc3)c2CC#N)CC1` showed an IC50 of 17 nM. Turning to `N#CCc1c(C(=O)NCc2ccc(C#N)cc2)nn(-c2ccccc2Cl)c1-c1ccc(Cl)cc1`, the IC50 against Cannabinoid receptor 1 [1] came out at 4.2 nM. In addition, the logD in series [2] came to 3.8. The molecule `N#CCc1c(C(=O)NC2CCCCC2)nn(-c2ccccc2Cl)c1-c1ccc(Cl)cc1` returned an IC50 at Cannabinoid receptor 1 [1] of 1.9 nM. In series [2], the logD stood at 3.5. Take `N#CCc1c(C(=O)N2CCc3ccccc3C2)nn(-c2ccccc2Cl)c1-c1ccc(Cl)cc1`: at Cannabinoid receptor 1 [1], the IC50 is 5.7 nM. Consider `N#CCc1c(C(=O)NCc2cccc(Cl)c2)nn(-c2ccccc2Cl)c1-c1ccc(Cl)cc1`, for which, at Cannabinoid receptor 1 [1], the IC50 turned out to be 2.6 nM. Also, the logD in series [2] amounted to 4.4. The corresponding values for `N#CCc1c(C(=O)Nc2cccnc2)nn(-c2ccccc2Cl)c1-c1ccc(Cl)cc1` are 57 nM and 3.3.

On Cannabinoid receptor 1 [1], `N#CCc1c(C(=O)NN2CCOCC2)nn(-c2ccccc2Cl)c1-c1ccc(Cl)cc1` returned an IC50 of 71 nM. On to `N#CCc1c(C(=O)N2CCN(c3ccccc3)CC2)nn(-c2ccccc2Cl)c1-c1ccc(Cl)cc1`, for which, at Cannabinoid receptor 1 [1], the concentration for half-maximal inhibition (IC50) came out at 13 nM. On Cannabinoid receptor 1 [1], `N#CCc1c(C(=O)N2CC[C@@H](OCc3ccc(F)cc3)C2)nn(-c2ccccc2Cl)c1-c1ccc(Cl)cc1` yielded an IC50 of 20 nM. The same measure, in the same setting: next, `CC(=O)C1CCN(C(=O)c2nn(-c3ccccc3Cl)c(-c3ccc(Cl)cc3)c2CC#N)CC1`: 199 nM. The molecule `N#CCc1c(C(=O)Nc2ccc(F)cc2)nn(-c2ccccc2Cl)c1-c1ccc(Cl)cc1` yielded an IC50 against Cannabinoid receptor 1 [1] of 11 nM. This molecule showed a logD in series [2] of 4.2.

`N#CCc1c(C(=O)NN2CCCCCC2)nn(-c2ccccc2Cl)c1-c1ccc(Cl)cc1` had an IC50 at Cannabinoid receptor 1 [1] of 0.52 nM. On the same count and under the same terms, next, `COC(=O)c1ccccc1C1CCN(C(=O)c2nn(-c3ccccc3Cl)c(-c3ccc(Cl)cc3)c2CC#N)CC1`: 2.2 nM. On Cannabinoid receptor 1 [1], `N#CCc1c(C(=O)NCc2ccc(Br)cc2F)nn(-c2ccccc2Cl)c1-c1ccc(Cl)cc1` came in with an IC50 of 0.51 nM. In series [2], this molecule returned a logD of 4.5. In turn, `CS(=O)(=O)N1CCC(NC(=O)c2nn(-c3ccccc3Cl)c(-c3ccc(Cl)cc3)c2CC#N)CC1` had an IC50 against Cannabinoid receptor 1 [1] of 31 nM. In turn, `N#CCc1c(C(=O)N[C@@H]2c3ccccc3C[C@@H]2O)nn(-c2ccccc2Cl)c1-c1ccc(Cl)cc1` (single isomer, unassigned) had an IC50 against Cannabinoid receptor 1 [1] of 7.8 nM. Take `N#CCc1c(C(=O)N[C@H]2c3ccccc3C[C@H]2O)nn(-c2ccccc2Cl)c1-c1ccc(Cl)cc1` (single isomer, unassigned): the IC50 on Cannabinoid receptor 1 [1] worked out at 1.7 nM.
